Experimental data reported in ChEMBL document CHEMBL1124387, “Cardiotonic agents. 9. Synthesis and biological evaluation of a series of (E)-4,5-dihydro-6-[2-[4-(1H-imidazol-1-yl)phenyl]ethenyl]-3 (2H)-pyridazinones: a novel class of compounds with positive inotropic, antithrombotic, and vasodilatory activities for the treatment of congestive heart failure” (J Med Chem, 1989).
“And” between values parts separate entries of the source, which are not always exact repeats. Equal entries are not always repeated.

Assays:
Canis familiaris [1] = assay: Hemodynamic activity in anesthetized dog as percent change from baseline (2271 mmHg/s) in left ventricular myocardial activity at 0.1 mg/kg administered intravenously; format: functional, Canis lupus familiaris, Heart left ventricle; settings: route intravenous
Canis familiaris [2] = assay: Cardiovascular activity in presence of beta-adrenoceptor blockade in dogs as percent change in blood pressure from base line (109/88 mmHg) at 0.01 mg/kg dose given 15 min after nadolol; -10/-13; format: functional, Canis lupus familiaris
Canis familiaris [3] = assay: Cardiovascular activity in presence of beta-adrenoceptor blockade in dogs as percent change in heart rate from base line (121 bpm) at 0.01 mg/kg; format: functional, Canis lupus familiaris
Canis familiaris [4] = assay: Cardiovascular activity in presence of beta-adrenoceptor blockade in dogs as percent change in heart rate from base line (136 bpm) at 0.01 mg/kg; format: functional, Canis lupus familiaris
Canis familiaris [5] = assay: Cardiovascular activity in presence of beta-adrenoceptor blockade in dogs as percent change in left ventricular myocardial contractility from base line (1869 mmHg/s) at 0.01 mg/kg dose given 15 min after nadolol; format: functional, Canis lupus familiaris, Heart left ventricle
Canis familiaris [6] = assay: Cardiovascular activity in presence of beta-adrenoceptor blockade in dogs as percent change in forelimb vascular resistance from base line (5.23 mmHg/mL/min) at 0.01 mg/kg given 15 min after nadolol; format: functional, Canis lupus familiaris
Canis familiaris [7] = assay: Hemodynamic activity in anesthetized dog as percent change in left ventricular myocardial activity from baseline (2271 mmHg/s) at 0.03 mg/kg administered intravenously; format: functional, Canis lupus familiaris, Heart left ventricle; settings: route intravenous
Method in brief: (§1)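 Acutely instrumented anesthetized dogs (n = 6), 30-min control period. Compound in 0.9% saline, or dilute HCl diluted with saline, at 0.1 mL/kg iv over 1 min. At least four ascending half-log doses, 10 min apart, one compound per animal. Recorded: LV dP/dtmax, heart rate, aortic pressure and forelimb resistance. Values are maximum response from control average ± SEM.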

Canis familiaris [8] = assay: Hemodynamic activity in anesthetized dog as percent change in blood pressure from baseline (123 mmHg) at 0.001 mg/kg administered intravenously; format: functional, Canis lupus familiaris; settings: route intravenous; method in brief: as §1
Canis familiaris [9] = assay: Hemodynamic activity in anesthetized dog as percent change in blood pressure from baseline (123 mmHg) at 0.003 mg/kg administered intravenously; format: functional, Canis lupus familiaris; settings: route intravenous; method in brief: as §1
Canis familiaris [10] = assay: Hemodynamic activity in anesthetized dog as percent change in blood pressure from baseline (123 mmHg) at 0.01 mg/kg administered intravenously; format: functional, Canis lupus familiaris; settings: route intravenous; method in brief: as §1
Canis familiaris [11] = assay: Hemodynamic activity in anesthetized dog as percent change in blood pressure from baseline (123 mmHg) at 0.03 mg/kg administered intravenously; format: functional, Canis lupus familiaris; settings: route intravenous; method in brief: as §1
Canis familiaris [12] = assay: Hemodynamic activity in anesthetized dog as percent change in blood pressure from baseline (123 mmHg) at 0.1 mg/kg administered intravenously; format: functional, Canis lupus familiaris; settings: route intravenous; method in brief: as §1
Canis familiaris [13] = assay: Hemodynamic activity in anesthetized dog as percent change in blood pressure from baseline (123 mmHg) at 0.3 mg/kg administered intravenously; format: functional, Canis lupus familiaris; settings: route intravenous; method in brief: as §1
Canis familiaris [14] = assay: Hemodynamic activity in anesthetized dog as percent change in heart rate from baseline (152 bpm) at 0.001 mg/kg administered intravenously; format: functional, Canis lupus familiaris; settings: route intravenous; method in brief: as §1
Canis familiaris [15] = assay: Hemodynamic activity in anesthetized dog as percent change in heart rate from baseline (152 bpm) at 0.003 mg/kg administered intravenously; format: functional, Canis lupus familiaris; settings: route intravenous; method in brief: as §1
Canis familiaris [16] = assay: Hemodynamic activity in anesthetized dog as percent change in heart rate from baseline (152 bpm) at 0.03 mg/kg administered intravenously; format: functional, Canis lupus familiaris; settings: route intravenous; method in brief: as §1
Canis familiaris [17] = assay: Hemodynamic activity in anesthetized dog as percent change in heart rate from baseline (152 bpm) at 0.1 mg/kg administered intravenously; format: functional, Canis lupus familiaris; settings: route intravenous; method in brief: as §1
Canis familiaris [18] = assay: Hemodynamic activity in anesthetized dog as percent change in heart rate from baseline (152 bpm) at 0.3 mg/kg administered intravenously; format: functional, Canis lupus familiaris; settings: route intravenous; method in brief: as §1
Canis familiaris [19] = assay: Hemodynamic activity in anesthetized dog as percent change in fore limb resistance from baseline (2.77 mmHg/mL/min) at 0.001 mg/kg administered intravenously; format: functional, Canis lupus familiaris; settings: route intravenous; method in brief: as §1
Canis familiaris [20] = assay: Hemodynamic activity in anesthetized dog as percent change in fore limb resistance from baseline (2.77 mmHg/mL/min) at 0.003 mg/kg administered intravenously; format: functional, Canis lupus familiaris; settings: route intravenous; method in brief: as §1
Canis familiaris [21] = assay: Hemodynamic activity in anesthetized dog as percent change in fore limb resistance from baseline (2.77 mmHg/mL/min) at 0.01 mg/kg administered intravenously; format: functional, Canis lupus familiaris; settings: route intravenous; method in brief: as §1
Canis familiaris [22] = assay: Hemodynamic activity in anesthetized dog as percent change in fore limb resistance from baseline (2.77 mmHg/mL/min) at 0.1 mg/kg administered intravenously; format: functional, Canis lupus familiaris; settings: route intravenous; method in brief: as §1
Canis familiaris [23] = assay: Hemodynamic activity in anesthetized dog as percent change in fore limb resistance from baseline (2.77 mmHg/mL/min) at 0.3 mg/kg administered intravenously; format: functional, Canis lupus familiaris; settings: route intravenous; method in brief: as §1
Canis familiaris [24] = assay: Hemodynamic activity in anesthetized dog as percent change in left ventricular myocardial activity from baseline (2271 mmHg/s) at 0.001 mg/kg administered intravenously; format: functional, Canis lupus familiaris, Heart left ventricle; settings: route intravenous; method in brief: as §1
Canis familiaris [25] = species on record: Canis familiaris; assay: 50% increase in myocardial contractility (dP/dT max) in dogs; format: functional, Canis lupus familiaris, Myocardium; method in brief: as §1
Canis familiaris [26] = assay: (§2) Percentage increase in left ventricular contractility in anesthetized dog; format: functional, Canis lupus familiaris, Heart left ventricle
Canis familiaris [27] = assay: as §2; format: functional, Canis lupus familiaris, Heart left ventricle; remark: listed apart in the source
Canis familiaris [28] = assay: Weight of thrombus after 60 min of 1 ug/kg/min; format: functional, Canis lupus familiaris
Method in brief: (§3)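 Pentobarbital-anesthetized (32 mg/kg iv), ventilated dogs, allowed 30 min to stabilize. Continuous infusion of compound (1.0, 3.0 or 10.0 μg/kg/min) or saline began 15 min before 50 μA current was applied to an intraluminal electrode in the circumflex coronary artery. After 60 min of stimulation the animals were euthanized and the thrombus dissected and weighed. One treatment per animal.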

Canis familiaris [29] = assay: Weight of thrombus after 60 min of 10 ug/kg/min; format: functional, Canis lupus familiaris
Method in brief: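 Anesthetized adult dogs were given sodium pentobarbital (32 mg/kg iv), intubated and artificially respired, then allowed 30 min to stabilize after surgery. Circumflex coronary thrombosis was induced by delivering 50 μA through an intraluminal silver-coated copper electrode, which denuded the endothelium. Continuous drug or saline infusion began 15 min before current onset and ran throughout, with one treatment per animal. After 60 min of stimulation the thrombus was dissected and weighed.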

Phosphodiesterase 3 = Phosphodiesterase 3 (Homo sapiens, UniProt Q14432+Q13370); assay: Inhibition of phosphodiesterase 3 from human platelets at 1*10e-7-1*10e-4 M
Method in brief: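 Fraction III cAMP-PDE from guinea pig heart or human platelets. Substrate [3H]cyclic AMP 1.0 μM at 30°C, with hydrolysis held to ≤10-20% and kept linear over 30 min. Compounds in DMSO, 2.5% final.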

Canis familiaris [30] = species on record: Canis familiaris; assay: Ratio of positive inotropic activity to peripheral Vasodilator activity in dogs; format: functional, Canis lupus familiaris
Method in brief: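 Inotropic ED20 is the iv bolus dose giving a 20% rise in dP/dtmax in anesthetized dogs. Vasodilator ED20 is the bolus dose into the brachial cannula of a constant-flow perfused forelimb (pentobarbital 30 mg/kg iv then 3.0 mg/kg/h, heparinized) giving a 20% fall in perfusion pressure. Each ED20 was taken from its dose-response curve; the ratio is PI/PV.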

Canis familiaris [31] = assay: Decrease in thrombus weight in anesthetized dog coronary artery; format: functional, Canis lupus familiaris; method in brief: as §3
Canis familiaris [32] = assay: Cardiovascular activity in presence of beta-adrenoceptor blockade in dogs as percent change in forelimb vascular resistance from base line (4.71 mmHg/mL/min) at 0.01 mg/kg before nadolol administration
Canis familiaris [33] = assay: Cardiovascular activity in presence of beta-adrenoceptor blockade in dogs as percent change in left ventricular myocardial contractility from base line (2327 mmHg/s) at 0.01 mg/kg dose before nadolol administration

**Q.** With `CC1CC(=O)NN=C1/C=C/c1ccc(-n2ccnc2)cc1.Cl` (centres undefined) as the compound, how does the Change (Canis familiaris [1]) read?
**A.** 134%

**Q.** What about the Change (Canis familiaris [2]) of the same compound?
**A.** -10%

**Q.** What about the Change (Canis familiaris [3]) of the same compound?
**A.** 6%

**Q.** And the Change (Canis familiaris [4])?
**A.** 18%

**Q.** And the Change (Canis familiaris [5])?
**A.** 25%

**Q.** And the Change (Canis familiaris [6])?
**A.** -13%

**Q.** What about the Change (Canis familiaris [7]) of the same compound?
**A.** 117%

**Q.** What about the Change (Canis familiaris [8]) of the same compound?
**A.** -2%

**Q.** What about the Change (Canis familiaris [9]) of the same compound?
**A.** -5%

**Q.** And the Change (Canis familiaris [10])?
**A.** -13%

**Q.** And the Change (Canis familiaris [11])?
**A.** -24%

**Q.** What about the Change (Canis familiaris [12]) of the same compound?
**A.** -35%

**Q.** What about the Change (Canis familiaris [13]) of the same compound?
**A.** -40%

**Q.** What about the Change (Canis familiaris [14]) of the same compound?
**A.** 0.2%

**Q.** And the Change (Canis familiaris [15])?
**A.** 5%

**Q.** What about the Change (Canis familiaris [16]) of the same compound?
**A.** 23%

**Q.** And the Change (Canis familiaris [17])?
**A.** 28%

**Q.** What about the Change (Canis familiaris [18]) of the same compound?
**A.** 33%

**Q.** And the Change (Canis familiaris [19])?
**A.** 0.3%

**Q.** What about the Change (Canis familiaris [20]) of the same compound?
**A.** -15%

**Q.** What about the Change (Canis familiaris [21]) of the same compound?
**A.** -36%

**Q.** And the Change (Canis familiaris [22])?
**A.** -58%

**Q.** What about the Change (Canis familiaris [23]) of the same compound?
**A.** -54%

**Q.** What about the Change (Canis familiaris [24]) of the same compound?
**A.** 2%

**Q.** And the Dose (Canis familiaris [25])?
**A.** 8 µg/kg

**Q.** And the Increase (Canis familiaris [26])?
**A.** 19%

**Q.** And the Increase (Canis familiaris [27])?
**A.** 77% and 103%

**Q.** And the Thrombus weight (Canis familiaris [28])?
**A.** 10.7 mg

**Q.** And the Thrombus weight (Canis familiaris [29])?
**A.** 10 mg

**Q.** What about the IC50 (Phosphodiesterase 3) of the same compound?
**A.** 0.077 µM

**Q.** What about the Ratio (Canis familiaris [30]) of the same compound?
**A.** 1.29

**Q.** And the Inhibition (Canis familiaris [31])?
**A.** 65% and 44%

**Q.** And the Change (Canis familiaris [32])?
**A.** -19%

**Q.** What about the Change (Canis familiaris [33]) of the same compound?
**A.** 56%
